Data: ChEMBL document CHEMBL3351600, “Sulfur, selenium and tellurium pseudopeptides: synthesis and biological evaluation” (Bioorg Med Chem, 2014)

Key:
SK-MEL-2 = test: Growth inhibition of human SK-MEL-2 cells after 48 hrs; type: functional; settings: SK-MEL-2, 48 h
How it was run: (§1)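 NCI-60 human tumour cell line panel screen run at the US National Cancer Institute under its standard cytotoxicity protocol. It covers leukaemia, NSCLC, colon, CNS, melanoma, ovarian, renal, prostate and breast lines. An initial single-dose test was followed by five-dose testing with 48 h compound exposure.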

HOP-62 = test: Growth inhibition of human HOP62 cells after 48 hrs; type: functional; settings: HOP-62, 48 h; how it was run: as §1
NCI-H460 = test: Growth inhibition of human NCI-H460 cells after 48 hrs; type: functional; settings: NCI-H460, 48 h; how it was run: as §1
NCI-H226 = test: Growth inhibition of human NCI-H226 cells after 48 hrs; type: functional; settings: NCI-H226, 48 h; how it was run: as §1
MDA-MB-435 = test: Growth inhibition of human MDA-MB-435 cells after 48 hrs; type: functional; settings: MDA-MB-435, 48 h; how it was run: as §1
[1] = Growth inhibition of human NCI-ADR-RES cells after 48 hrs; type: functional; how it was run: as §1
DU-145 = test: Growth inhibition of human DU145 cells after 48 hrs; type: functional; settings: DU-145, 48 h; how it was run: as §1
Pseudomonas aeruginosa = test: Antimicrobial activity against Pseudomonas aeruginosa assessed as inhibition at 20 ug/6 mm disk after 1 to 2 days by agar diffusion assay; type: functional
How it was run: (§2)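 Standard agar diffusion: 6-mm paper disks loaded with 20 µg of compound were placed on inoculated plates. Inhibition-zone diameter (mm) was read after 1 and 2 days of growth.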

[2] = Growth inhibition of human EKVX cells after 48 hrs; type: functional; how it was run: as §1
MDA-MB-468 = test: Growth inhibition of human MDA-MB-468 cells after 48 hrs; type: functional; settings: MDA-MB-468, 48 h; how it was run: as §1
[3] = Growth inhibition of human HCT15 cells after 48 hrs; type: functional; settings: HCT-15, 48 h; how it was run: as §1
[4] = Growth inhibition of human RPMI8226 cells after 48 hrs; type: functional; settings: RPMI-8226, 48 h; how it was run: as §1
SF-268 = test: Growth inhibition of human SF268 cells after 48 hrs; type: functional; settings: SF-268, 48 h; how it was run: as §1
TK-10 = test: Growth inhibition of human TK10 cells after 48 hrs; type: functional; settings: TK-10, 48 h
How it was run: (§3)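 Run by the NCI 58-cell-line screen under its standard cytotoxicity protocol. Compounds were first tested at a single dose, then at five doses. Cells were exposed to compound for 48 h.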

Micrococcus luteus = test: Antimicrobial activity against Micrococcus luteus assessed as inhibition at 20 ug/6 mm disk after 1 to 2 days by agar diffusion assay; type: functional; how it was run: as §2
SW-620 = test: Growth inhibition of human SW620 cells after 48 hrs; type: functional; settings: SW-620, 48 h; how it was run: as §3
K562 = test: Growth inhibition of human K562 cells after 48 hrs; type: functional; settings: K562, 48 h; how it was run: as §1
M14 = test: Growth inhibition of human M14 cells after 48 hrs; type: functional; settings: M14, 48 h; how it was run: as §1
MDA-MB-231 = test: Growth inhibition of human MDA-MB-231 cells after 48 hrs; type: functional; settings: MDA-MB-231, 48 h; how it was run: as §1
[5] = Octanol-water partition coefficient, log P of the compound by HPLC analysis; type: physicochemical
How it was run: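 Lipophilicity was measured by reversed-phase HPLC on a Nucleosil C18 column with isocratic water/methanol (3:1) at 0.5 ml/min and UV detection at 230 and 245 nm. Dead time was set with thiourea (t0 0.728 min). Retention factor was k = (tR − t0)/t0, and log P came from a calibration against at least six reference compounds.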

[6] = Growth inhibition of human UO31 cells after 48 hrs; type: functional; settings: UO-31, 48 h; how it was run: as §3
[7] = Growth inhibition of human OVCAR5 cells after 48 hrs; type: functional; settings: OVCAR-5, 48 h; how it was run: as §1
[8] = Growth inhibition of human RXF393 cells after 48 hrs; type: functional; settings: RXF 393, 48 h; how it was run: as §1
Aspergillus niger = test: Antimicrobial activity against Aspergillus niger assessed as inhibition at 20 ug/6 mm disk after 1 to 2 days by agar diffusion assay; type: functional; how it was run: as §2
[9] = Growth inhibition of human OVCAR3 cells after 48 hrs; type: functional; settings: OVCAR-3, 48 h; how it was run: as §1
KM12 = test: Growth inhibition of human KM12 cells after 48 hrs; type: functional; settings: KM12, 48 h; how it was run: as §1
Candida albicans = test: Antimicrobial activity against Candida albicans assessed as inhibition at 20 ug/6 mm disk after 1 to 2 days by agar diffusion assay; type: functional; how it was run: as §2
A-431 = test: Cytotoxicity against human A431 cells assessed as cell viability after 24 hrs incubation by MTT assay; type: functional, cell-based; settings: A-431, 24 h
How it was run: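 Cell lines came from DSMZ; primary human fibroblasts served as non-cancer controls. Cells were grown in medium with 10% FCS, seeded at 50,000 cells/ml, and grown 2 days at 37 °C, 10% CO2. Serial dilutions were then added for 24 h. MTT (final 0.5 mg/ml) was added for 2 h. Formazan was pelleted, PBS-washed, dissolved in isopropanol/0.4% HCl and read at 590 nm. Two parallel experiments were run. IC50 was taken as the concentration giving 50% of untreated-control absorbance.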

HT-29 = test: Growth inhibition of human HT-29 cells after 48 hrs; type: functional; settings: HT-29, 48 h; how it was run: as §1
[10] = Growth inhibition of human SF295 cells after 48 hrs; type: functional; settings: SF-295, 48 h; how it was run: as §1
NCI-H322M = test: Growth inhibition of human NCI-H322M cells after 48 hrs; type: functional; how it was run: as §1
[11] = read-out: pLC50 (the source's name) (converted)

CC1=C(SCCC(=O)OCC(=O)NCCC[Te]c2ccccc2)C(=O)c2ccccc2C1=O
GI50 (SK-MEL-2): 2.09 µM | CC50 (SK-MEL-2; [11]): 12.9 µM | TGI (SK-MEL-2; read-out: pTGI (converted)): 4.79 µM | GI50 (HOP-62): 1.91 µM | CC50 (HOP-62; [11]): 23.4 µM | TGI (HOP-62; read-out: pTGI (converted)): 5.5 µM | GI50 (NCI-H460): 1.32 µM | CC50 (NCI-H460; [11]): 51.3 µM | TGI (NCI-H460; read-out: pTGI (converted)): 4.17 µM | GI50 (NCI-H226): 1.29 µM | CC50 (NCI-H226; [11]): 6.61 µM | TGI (NCI-H226; read-out: pTGI (converted)): 2.88 µM | GI50 (MDA-MB-435): 4.27 µM | CC50 (MDA-MB-435; [11]): 57.5 µM | TGI (MDA-MB-435; read-out: pTGI (converted)): 15.8 µM | GI50 [1]: 2.69 µM | LC50 [1]: 55 µM | TGI ([1]; read-out: pTGI (converted)): 10.2 µM | GI50 (DU-145): 3.31 µM | LC50 (DU-145): 33.9 µM | TGI (DU-145; read-out: pTGI (converted)): 9.12 µM | diameter of the inhibition zone (DIZ) (Pseudomonas aeruginosa): 12 mm | GI50 [2]: 1.12 µM | CC50 [2, 11]: 53.7 µM | TGI ([2]; read-out: pTGI (converted)): 10.5 µM | GI50 (MDA-MB-468): 1.66 µM | LC50 (MDA-MB-468): 7.08 µM | TGI (MDA-MB-468; read-out: pTGI (converted)): 3.39 µM | GI50 [3]: 2.57 µM | CC50 [3, 11]: 77.6 µM | TGI ([3]; read-out: pTGI (converted)): 12 µM | GI50 [4]: 2.57 µM | CC50 [4, 11]: > 100 µM | TGI ([4]; read-out: pTGI (converted)): 9.33 µM | GI50 (SF-268): 3.02 µM | CC50 (SF-268; [11]): 37.2 µM | TGI (SF-268; read-out: pTGI (converted)): 9.55 µM | GI50 (TK-10): 3.8 µM | LC50 (TK-10): 38 µM | TGI (TK-10; read-out: pTGI (converted)): 12.9 µM | diameter of the inhibition zone (DIZ) (Micrococcus luteus): 11 mm | GI50 (SW-620): 3.98 µM | CC50 (SW-620; [11]): 60.3 µM | TGI (SW-620; read-out: pTGI (converted)): 17 µM | GI50 (K562): 3.55 µM | CC50 (K562; [11]): > 100 µM | TGI (K562; read-out: pTGI (converted)): 34.7 µM | GI50 (M14): 2.04 µM | CC50 (M14; [11]): 17 µM | TGI (M14; read-out: pTGI (converted)): 5.13 µM | GI50 (MDA-MB-231): 1.86 µM | LC50 (MDA-MB-231): 9.55 µM | TGI (MDA-MB-231; read-out: pTGI (converted)): 4.27 µM | logP [5]: 3.8 | GI50 [6]: 1.86 µM | LC50 [6]: 36.3 µM | TGI ([6]; read-out: pTGI (converted)): 9.55 µM | GI50 [7]: 2.75 µM | LC50 [7]: 38 µM | TGI ([7]; read-out: pTGI (converted)): 8.51 µM | GI50 [8]: 1.74 µM | LC50 [8]: 12.9 µM | TGI ([8]; read-out: pTGI (converted)): 4.37 µM | diameter of the inhibition zone (DIZ) (Aspergillus niger): 19 mm | GI50 [9]: 2.63 µM | CC50 [9, 11]: 15.5 µM | TGI ([9]; read-out: pTGI (converted)): 5.5 µM | GI50 (KM12): 3.63 µM | CC50 (KM12; [11]): 52.5 µM | TGI (KM12; read-out: pTGI (converted)): 12.6 µM | diameter of the inhibition zone (DIZ) (Candida albicans): 0 mm | IC50 (A-431): 1 µM | GI50 (HT-29): 3.31 µM | CC50 (HT-29; [11]): > 100 µM | TGI (HT-29; read-out: pTGI (converted)): 11 µM | GI50 [10]: 1.7 µM | CC50 [10, 11]: > 100 µM | TGI ([10]; read-out: pTGI (converted)): 6.31 µM | GI50 (NCI-H322M): 2.88 µM | CC50 (NCI-H322M; [11]): 83.2 µM | TGI (NCI-H322M; read-out: pTGI (converted)): 12.6 µM
